# EBI2 antag: EBI2 receptor antagonists, beta-arrestin recruitment, primary screen, cell-based, luminescence, 7a,25-OHC stimulation, uHTS; G-protein coupled receptor 183 (Homo sapiens), P32249; 7a,25-OHC stimulated; inhibition, % at 5 µM; 360,000 tested, 0.81% active; in the data active means inhibition above about 38%;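 further: enzyme fragment complementation signal reports receptor beta-arrestin coupling in cells; 0% = agonist plus DMSO wells and 100% = wells without agonist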
# APJ agonist: agonists of human apelin receptor APJ, primary screen, CHO-K1 cells, PathHunter beta-arrestin, luminescence. P35414. 0% DMSO wells, 100% apelin. activation, % at 20 µM. 330,000 tested, 0.11% active. AID 2520, 2010;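 active means activation more than six SD over the plate average, tested at 20 µM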;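 further: 0% = DMSO alone and 100% = apelin-13 at 10 nM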
# Target sequence (P35414 whole entry, looked up): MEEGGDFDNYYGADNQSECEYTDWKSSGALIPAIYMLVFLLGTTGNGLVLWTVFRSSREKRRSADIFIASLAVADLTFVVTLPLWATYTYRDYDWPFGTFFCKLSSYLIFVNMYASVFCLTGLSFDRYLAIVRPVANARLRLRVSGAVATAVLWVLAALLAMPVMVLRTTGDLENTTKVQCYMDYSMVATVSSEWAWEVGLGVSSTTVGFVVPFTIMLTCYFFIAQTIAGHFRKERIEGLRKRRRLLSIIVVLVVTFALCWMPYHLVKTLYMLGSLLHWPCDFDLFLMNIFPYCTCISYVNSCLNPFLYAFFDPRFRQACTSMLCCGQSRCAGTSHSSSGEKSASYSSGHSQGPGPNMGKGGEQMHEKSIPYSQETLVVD
#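 Assay system – PathHunter CHO-K1 APJ (AGTRL-1) beta-arrestin reporter cells · Compound – one dose, 20 µM compound, 1% DMSO · Timing – compound 90 min 25 °C, reagent 1 h · Measured by – luminescence from split beta-galactosidase complementation, Galacton Star/Emerald II substrate · Measure – beta-arrestin recruitment to APJ as agonist activity, luminescent signal · Benchmarks – DMSO vs Apelin-13 10 nM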
# CXCR6 inh: CXCR6 receptor inhibitors, primary screen, cell-based, beta-arrestin, luminescence, CHO-K1 PathHunter, 1536-well; inhibition, % at 20 µM; 360,000 tested, 0.36% active; AID 602244, 2012; in the data active means inhibition above about 34%, passing the limit was not always enough;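 further: antagonist mode with CXCL16 agonist at 10 nM final; 0% = 10 nM CXCL16 with DMSO and 100% = unstimulated wells without agonist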
# CCR6 antag: CCR6 receptor antagonists, primary screen, cell-based, CHO-K1, luminescence, beta-arrestin, uHTS | C-C chemokine receptor type 6 (Homo sapiens), P51684 | CHO-K1 CCR6 PathHunter beta-arrestin, CCL20-stimulated | 340,000 tested, 0.49% active | AID 493098, 2011 | inhibition, % at 20 µM;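 active means compounds whose inhibition of the agonist-driven luminescence signal at 20 µM reaches about 50%, limit read from the data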;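 further: cells stimulated with CCL20 at 14 nM final; plate controls were DMSO with CCL20 for no effect and DMSO without agonist for full effect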
# APJ antag: antagonists of human apelin receptor APJ, primary screen, CHO-K1 cells, beta-arrestin complementation, luminescence | inhibition, % at 20 µM | AID 2521, 2010 | 330,000 tested, 0.32% active;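 active means inhibition above about 40% at 20 µM, limit read from the data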;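 further: cells challenged with 10 nM apelin-13 agonist together with compound; plate controls were apelin-13 plus DMSO wells for no effect and DMSO wells lacking apelin-13 for full effect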
# EBI2 antag conf: EBI2 antagonist hit retest, beta-arrestin, confirmation, cell-based, single concentration, luminescence, 7a,25-OHC stimulation; 7a,25-OHC antagonism; inhibition, % at 5 µM; 2,400 tested, 29% active; AID 651997, 2013; shares compounds with EBI2 antag;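 active means inhibition of at least 50%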
# EBI2 ag: EBI2 agonist activity of antagonist hits, confirmation, counter-screen for EBI2 antagonist project, cell-based, single concentration, agonist mode, luminescence | shares compounds with EBI2 antag | EBI2-expressing cells, 60 min; 0% vehicle, 100% 7α,25-dihydroxycholesterol control | activation, % at 5 µM | 2,400 tested, under 10 active;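 active means activation of at least 50%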
# bGal cs: E. coli beta-galactosidase enzyme inhibition, confirmation, counter-screen for EBI2 antagonist project, biochemical, luminescence, single concentration; shares compounds with EBI2 antag; purified beta-galactosidase, luminescent Galacton Star, 15 min; inhibition, % at 5 µM; 2,400 tested, 1% active;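 active means replicate-average signal at least 3 plate SD below neutral wells, shown as high inhibition, flagging enzyme-inhibiting false positives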;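 further: 0% = DMSO wells with enzyme and 100% = wells lacking enzyme; higher means stronger loss of beta-gal luminescence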
# * marks the source's active call; other numbers are inactive results; / = no result given. A selection: hits, their analogues and other compounds. The true share with any hit is near 1.5%.
SMILES,EBI2 antag,APJ agonist,CXCR6 inh,CCR6 antag,APJ antag,EBI2 antag conf,EBI2 ag,bGal cs
CCOc1cc(/C=N/NC(=O)c2cccc(S(=O)(=O)N3CCCC3)c2)ccc1OCC(=O)N(C)C,-2,-2,-1,-4,7,/,/,/
COc1cc(/C=C2\SC(=S)N(N3CCOCC3)C2=O)cc(OC)c1OC,8,-1,1,12,11,/,/,/
O=C(c1cc(-c2ccccc2)on1)N1CCN(Cc2ccc3c(c2)OCO3)CC1,50*,1,-4,5,15,7,1,4
COCCNC(=O)C1CCCN(C(=O)c2csc3ccccc23)CC1 (stereo not given),0,/,2,/,/,/,/,/
COc1ccc(OC)c(C2=Nn3c(nnc3-c3cccc(OC(C)C)c3)SC2)c1,46*,-6,18,20,-8,35,1,-2
O=C(COC(=O)CCOc1ccccc1)NCCc1ccccc1,0,1,-1,15,21,/,/,/
CC1(C)C2CCC1(C)C(NC(=O)/C=C/c1ccccc1)C2 (stereo not given),46*,-2,-1,10,-1,43,0,2
O=C(COc1ccc(F)cc1)c1ccc2c(c1)CCCC2,47*,-1,-8,27,4,25,-2,-15
COc1ccccc1N1CCN(C(=O)c2cc(-c3cccc(Cl)c3)on2)CC1,72*,-5,1,-4,-4,34,-2,-10
Clc1cccc(-c2nnc(SC/C=C/c3ccccc3)n2Cc2ccco2)c1,45*,-6,12,16,7,35,-1,4
CCc1ccc(C(O)c2ncc(-c3ccccc3Cl)[nH]2)cc1 (stereo not given),9,/,-1,/,/,/,/,/
CC1(C(=O)NCc2ccc3c(c2)OCO3)CCN1C(=O)CC1CCCC1 (stereo not given),-2,/,-1,/,/,/,/,/
CC(C)N(Cc1nccn1C)C(=O)c1cc(COc2ccc(F)cc2Cl)on1,4,11,-3,2,18,/,/,/
COC(=O)C1=CN(c2ccc3c(c2)OCO3)C(N)=C(C#N)C1c1ccc(-c2ccccc2)cc1 (stereo not given),11,/,/,/,/,/,/,/
CCn1c(C(=O)OC)cc2c1ccn2-c1ccc(F)cc1,46*,-4,5,16,18,20,-1,-8
COc1ccc(NC(=O)/C(=C\c2ccccc2)NC(=O)c2ccco2)cc1,-10,-3,3,15,10,/,/,/
CC(c1ccccc1)N(CCC(c1ccccc1)C1CCOC(C)(C)C1)C(=O)c1ccco1 (stereo not given),44*,2,4,30,-14,10,2,8
CC(=O)c1cccc(Nc2nc(-c3sc(C)nc3C)cs2)c1,52*,-1,2,-2,2,38,-1,-11
Cc1cc(OCc2cc(C(=O)N3CCC(Oc4cccnc4)CC3)no2)cc(C)c1Cl,12,-5,-5,13,-40,/,/,/
Cc1ccc2c(C)c(C(=O)N3CCN(Cc4ccc5c(c4)OCO5)CC3)oc2c1C,44*,-3,0,-4,2,16,2,5
O=S(=O)(c1cccs1)N1CCN(CCOc2ccc(Cl)cc2)CC1,64*,-4,-7,12,-1,45,1,5
O=C1NC(Cc2ccccc2)c2nc3cc(F)c(F)cc3c(=O)n2-c2cc3ccccc3cc21 (stereo not given),44*,/,4,/,/,19,-2,-10
COc1ccc(OC)c(C(O)c2ncc(-c3ccccc3OC)[nH]2)c1 (stereo not given),-3,/,-6,/,/,/,/,/
COc1ccc(Cn2c3ccc(OC)cc3c3nc4ccccc4nc32)cc1,53*,-4,-4,2,9,22,-1,-14
Cc1cc(C)c2[nH]c(O)c(N=NC(=S)NCC3CCCO3)c2c1 (stereo not given),7,2,18,22,23,/,/,/
SMILES,EBI2 antag,APJ agonist,CXCR6 inh,CCR6 antag,APJ antag,EBI2 antag conf,EBI2 ag,bGal cs
Cc1c(C(=O)N2CCN(c3ccccn3)CC2)oc2ccccc12,36*,-1,11,4,-7,3,-2,-12
Cc1ccccc1NS(=O)(=O)c1ccc(S(=O)(=O)N2CCCC2)cc1,-4,/,0,/,/,/,/,/
CCC[N+](CC#Cc1ccccc1)(CCC)CC(=O)OC,-3,-2,-11,-9,6,/,/,/
COc1ccc(C(c2nnnn2-c2ccc3c(c2)OCCO3)N2CCN(C/C=C/c3ccccc3)CC2)cc1 (stereo not given),60*,/,19,/,/,41,2,0
CN(Cc1cccc(Cl)c1Cl)C(=O)c1cccc(S(=O)(=O)N2CCN(Cc3ccccc3)CC2)c1,54*,3,-4,8,-10,18,0,-14
CCOc1ccc(/C=N/NC(=O)Nc2ccccc2)cc1,18,-1,5,-12,14,/,/,/
Cc1cc2nc(-c3ccc(C#N)cc3)c(Cc3cccc(F)c3)n2c(C)c1Br,44*,/,5,/,/,43,-1,-16
CCCC(C)NC(=O)COc1ccc(Sc2ccc(OCC(=O)NC(C)CCC)cc2)cc1 (stereo not given),43*,3,4,21,-7,27,2,-2
COC(=O)[C@]12CCCCC=C1N(CCc1ccc(OC)c(OC)c1)C(=O)[C@H](CC(=O)NCc1ccccc1)C2,1,/,/,/,/,/,/,/
CCC(c1nnnn1-c1ccc2c(c1)OCCO2)N1CCN(C/C=C/c2ccccc2)CC1 (stereo not given),18,/,-9,/,/,/,/,/
O=S(=O)(NC1=NCCC1)c1cccc(NC(=S)Nc2ccc(OC(F)F)cc2)c1,48*,-8,1,12,14,31,-1,-4

# Screens from PubChem.
